Experiments:
Details in all cases: Acinetobacter pittii
[1] = system: CO/N=C(\C(=O)N[C@@H]1C(=O)N2C(C(=O)O)=C(COC(N)=O)CS[C@H]12)c1ccco1; assay: (§1) Ratio of Kcat to Km for Acinetobacter genomosp. 3 isolate 103 ADC-16
Outline: (§2)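 AmpC genes from AG3 clinical isolates were cloned into pGEX-6P-1 and expressed as GST fusions. The mature enzyme was purified free of GST, giving a 43 kDa SDS-PAGE band of 95% purity. Kinetics were read spectrophotometrically at 25°C in PBS with 20 mg/liter BSA, three repeats. For poor substrates, Km was taken as Ki in competitive assays with Centa as reporter substrate. Vmax came from the Michaelis-Menten equation at six times Km antibiotic.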

[2] = system: CO/N=C(\C(=O)N[C@@H]1C(=O)N2C(C(=O)O)=C(COC(C)=O)CS[C@H]12)c1csc(N)n1; assay: as §1; outline: as §2
[3] = system: CC(=O)OCC1=C(C(=O)O)N2C(=O)[C@@H](NC(=O)Cc3cccs3)[C@H]2SC1; assay: as §1; outline: as §2
[4] = system: CO[C@@]1(NC(=O)Cc2cccs2)C(=O)N2C(C(=O)O)=C(COC(N)=O)CS[C@@H]21; assay: as §1; outline: as §2
[5] = system: CC(C)(O/N=C(\C(=O)N[C@@H]1C(=O)N2C(C(=O)[O-])=C(C[n+]3ccccc3)CS[C@H]12)c1csc(N)n1)C(=O)O; assay: as §1; outline: as §2
[6] = system: CO/N=C(\C(=O)N[C@@H]1C(=O)N2C(C(=O)O)=C(COC(N)=O)CS[C@H]12)c1ccco1; assay: (§3) Activity of Acinetobacter genomosp. 3 isolate 103 ADC-16; outline: as §2
[7] = system: CO/N=C(\C(=O)N[C@@H]1C(=O)N2C(C(=O)O)=C(COC(C)=O)CS[C@H]12)c1csc(N)n1; assay: as §3; outline: as §2
[8] = system: CC(=O)OCC1=C(C(=O)O)N2C(=O)[C@@H](NC(=O)Cc3cccs3)[C@H]2SC1; assay: as §3; outline: as §2
[9] = system: C[C@H]1[C@H](NC(=O)/C(=N\OC(C)(C)C(=O)O)c2csc(N)n2)C(=O)N1S(=O)(=O)O; assay: as §3; outline: as §2
[10] = system: CO[C@@]1(NC(=O)Cc2cccs2)C(=O)N2C(C(=O)O)=C(COC(N)=O)CS[C@@H]21; assay: as §3; outline: as §2
[11] = system: CC(C)(O/N=C(\C(=O)N[C@@H]1C(=O)N2C(C(=O)[O-])=C(C[n+]3ccccc3)CS[C@H]12)c1csc(N)n1)C(=O)O; assay: as §3; outline: as §2
[12] = system: CO/N=C(\C(=O)N[C@@H]1C(=O)N2C(C(=O)O)=C(COC(N)=O)CS[C@H]12)c1ccco1; assay: (§4) Ratio of Kcat to Km for Acinetobacter genomosp. 3 isolate 195 ADC-18; outline: as §2
[13] = system: CC(=O)OCC1=C(C(=O)O)N2C(=O)[C@@H](NC(=O)Cc3cccs3)[C@H]2SC1; assay: as §4; outline: as §2
[14] = system: CO[C@@]1(NC(=O)Cc2cccs2)C(=O)N2C(C(=O)O)=C(COC(N)=O)CS[C@@H]21; assay: as §4; outline: as §2
[15] = system: CO/N=C(\C(=O)N[C@@H]1C(=O)N2C(C(=O)O)=C(COC(N)=O)CS[C@H]12)c1ccco1; assay: (§5) Activity of Acinetobacter genomosp. 3 isolate 195 ADC-18; outline: as §2
[16] = system: CC(=O)OCC1=C(C(=O)O)N2C(=O)[C@@H](NC(=O)Cc3cccs3)[C@H]2SC1; assay: as §5; outline: as §2
[17] = system: CO[C@@]1(NC(=O)Cc2cccs2)C(=O)N2C(C(=O)O)=C(COC(N)=O)CS[C@@H]21; assay: as §5; outline: as §2
[18] = system: CC(C)(O/N=C(\C(=O)N[C@@H]1C(=O)N2C(C(=O)[O-])=C(C[n+]3ccccc3)CS[C@H]12)c1csc(N)n1)C(=O)O; assay: as §5; outline: as §2

## ADC-16 protein (Acinetobacter genomosp. 3) (from UniProt Q0VTR8)
[1]
  kcat/Km: 2.34e+06 M⁻¹ s⁻¹
[2]
  kcat/Km: 212000 M⁻¹ s⁻¹
[3]
  kcat/Km: 9.92e+06 M⁻¹ s⁻¹
[4]
  kcat/Km: 1.88e+06 M⁻¹ s⁻¹
[5]
  kcat/Km: 212000 M⁻¹ s⁻¹
[6]
  Km: 0.27 µM
  kcat: 0.62 s⁻¹
[7]
  Km: 0.32 µM
  kcat: 0.07 s⁻¹
[8]
  Km: 139 µM
  kcat: 1380 s⁻¹
[9]
  Km: 3.85 µM
[10]
  Km: 0.18 µM
  kcat: 0.33 s⁻¹
[11]
  Km: 110 µM
  kcat: 0.02 s⁻¹

## ADC-18 protein (Acinetobacter genomosp. 3) (from UniProt Q0VTS0)
[12]
  kcat/Km: 1.79e+06 M⁻¹ s⁻¹
[13]
  kcat/Km: 9.57e+06 M⁻¹ s⁻¹
[14]
  kcat/Km: 1.99e+06 M⁻¹ s⁻¹
[15]
  Km: 0.27 µM
  kcat: 0.48 s⁻¹
[16]
  Km: 148 µM
  kcat: 1420 s⁻¹
[17]
  Km: 0.13 µM
  kcat: 0.27 s⁻¹
[18]
  Km: 84 µM
  kcat: 0.02 s⁻¹

From ChEMBL document CHEMBL1649124, “Genetic variability among ampC genes from acinetobacter genomic species 3” (Antimicrob Agents Chemother, 2009)
